For 8 compounds, Activity, IC50 and Ki results are on record in ChEMBL document CHEMBL4261576, “Conformationally restricted benzothienoazepine respiratory syncytial virus inhibitors: their synthesis, structural analysis and biological activities” (Medchemcomm, 2018).

Assay [1] has as its system Respiratory syncytial virus. The assay can be described thus: Antiviral activity against RSV A2 infected in human HEp2 cells assessed as protection against virus-induced cytopathic effect at 0.014 uM after 5 days by resazurin assay relative to control. In kind it is functional. A general note: Damage to the host cells serves as the signal in cytopathic effect assays.
The subject of assay [2] is Respiratory syncytial virus. Kind of assay: Antiviral activity against RSV A2 infected in human HEp2 cells assessed as protection against virus-induced cytopathic effect after 5 days by resazurin assay. Format: functional, organism-based. As to conditions: A2, HEp-2, 120 h. Summed up: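 HEp2 cells seeded at 10^3/well in 5% FBS-DMEM with 2 mM L-glutamine and 1 mM sodium pyruvate one day before infection. RSV A2 added in serum-free DMEM at final MOI 1, with compound added at the same time (final DMSO 0.5%). Incubated 5 days at 37°C/5% CO2. Resazurin then added for 6 h; fluorescence read at 545/590 nm. Percent inhibition per well; IC50 taken from the concentration-response curve.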

The test system of assay [3] is Respiratory syncytial virus. The assay can be described thus: Antiviral activity against RSV B Washington infected in human HEp2 cells assessed as protection against virus-induced cytopathic effect after 6 days by resazurin assay. In kind it is functional, organism-based. As to conditions: HEp-2, 144 h. A digest of the protocol:
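HEp2 cells seeded at 10^3/well in 5% FBS-DMEM with glutamine and pyruvate one day before infection. RSV B Washington added in serum-free DMEM at final MOI 0.2, with compound added at the same time (0.5% DMSO final). Incubated 6 days at 37°C/5% CO2. Resazurin added for 6 h; fluorescence read at 545 nm ex / 590 nm em. IC50 taken from the concentration-response curve.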

Assay [4] concerns the target Vasopressin V2 receptor (Homo sapiens, UniProt P30518). Kind of assay: Displacement of [3H] (Arg8)-vasopressin from human vasopressin V2 receptor expressed in CHO cell membranes after 60 mins.
For assay [5], the target named is Vasopressin V1a receptor (Homo sapiens, UniProt P37288). Kind of assay: Displacement of [3H] (Arg8)-vasopressin from human vasopressin V1a receptor expressed in CHO cell membranes after 60 mins. A general note: In a radioligand displacement assay an active substance lowers the binding of a labelled ligand.
Chain of Vasopressin V1a receptor (P37288 whole entry): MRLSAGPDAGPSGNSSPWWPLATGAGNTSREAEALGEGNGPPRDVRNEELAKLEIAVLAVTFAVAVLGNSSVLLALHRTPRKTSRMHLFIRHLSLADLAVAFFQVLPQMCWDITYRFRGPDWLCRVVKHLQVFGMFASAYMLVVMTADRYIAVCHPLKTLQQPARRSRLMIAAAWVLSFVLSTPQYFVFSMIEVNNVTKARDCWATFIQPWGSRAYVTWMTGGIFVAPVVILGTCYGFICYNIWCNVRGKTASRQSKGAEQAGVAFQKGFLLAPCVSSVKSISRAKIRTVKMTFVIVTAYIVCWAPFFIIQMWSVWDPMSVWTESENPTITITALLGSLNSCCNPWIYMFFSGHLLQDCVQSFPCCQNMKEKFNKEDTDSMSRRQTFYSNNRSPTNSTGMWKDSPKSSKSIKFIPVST

SMILES strings stand for the structures. pIC50, pKi: −log10 of the molar value. Several values for one entry are separate records, joined by “and”; a condition that tells them apart may be missing. Identical values can stand only once.

As a reminder, the pIC50 is the IC50 on a negative log10 scale, so that one unit is a factor of ten. Usually pKi stands for the Ki on a negative log10 scale, so that one unit is a factor of ten. Read a low pKi as a high Ki.

Chain of Vasopressin V2 receptor (P30518 whole entry): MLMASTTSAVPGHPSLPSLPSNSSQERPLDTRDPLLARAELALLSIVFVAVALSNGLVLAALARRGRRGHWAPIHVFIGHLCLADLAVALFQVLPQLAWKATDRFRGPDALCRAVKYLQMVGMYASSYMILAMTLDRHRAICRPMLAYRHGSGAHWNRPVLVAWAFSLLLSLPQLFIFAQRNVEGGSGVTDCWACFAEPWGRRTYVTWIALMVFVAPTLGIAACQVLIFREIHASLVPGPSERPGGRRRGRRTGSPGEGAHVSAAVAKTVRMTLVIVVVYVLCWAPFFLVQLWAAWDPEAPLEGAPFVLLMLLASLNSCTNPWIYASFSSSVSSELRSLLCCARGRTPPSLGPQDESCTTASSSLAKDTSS

With `Cc1cnc(N2CC3(CCOCC3)C2)c(C(=O)Nc2ccc(C(=O)N3C[C@@H](C)c4cc(C(=O)Nc5c(C)cccc5F)sc4-c4ccccc43)cc2)c1`, the Activity in assay [1] amounted to 40%. The negative-log IC50 (pIC50) is under 7.85 in assay [2] and under 5.86 in assay [3].
On to `Cc1ccccc1C(=O)Nc1ccc(C(=O)N2CCC(=O)N(C)c3cccc(C)c32)cc1`, for which the pKi in assay [4] is 6.19 and 5.33; in assay [5], 7.15 and 6.21.
Take `Cc1cnc(N2CC3(CCOCC3)C2)c(C(=O)Nc2ccc(C(=O)N3C[C@H](C)c4cc(C(=O)Nc5c(C)cccc5F)sc4-c4ccccc43)cc2)c1`: the pIC50 in assay [2] was 9.29; in assay [3], 7.82.
Regarding `Cc1cnc(N2CC3(CCOCC3)C2)c(C(=O)Nc2ccc(C(=O)N3c4ccccc4-c4sc(C(=O)Nc5c(F)cccc5F)cc4C[C@@H]3C)cc2)c1`, the pIC50 is under 7.85 in assay [2] and under 5.87 in assay [3].
On the same counts, the results for `Cc1cnc(N2CC3(CCOCC3)C2)c(C(=O)Nc2ccc(C(=O)N3c4ccccc4-c4sc(C(=O)Nc5c(F)cccc5F)cc4C[C@H]3C)cc2)c1` are 9.74 and 8.04.
On the same counts, the results for `Cc1cnc(N2CC3(CCOCC3)C2)c(C(=O)Nc2ccc(C(=O)N3CC(C)c4cc(C(=O)Nc5c(C)cccc5F)sc4-c4ccccc43)cc2)c1` (racemic) are 8.96 and 7.77.
The like results for `Cc1cnc(N2CC3(CCOCC3)C2)c(C(=O)Nc2ccc(C(=O)N3c4ccccc4-c4sc(C(=O)Nc5c(F)cccc5F)cc4CC3C)cc2)c1` (racemic) were, in that order, 9.35 and 7.89.
Regarding `Cc1cnc(N2CC3(CCOCC3)C2)c(C(=O)Nc2ccc(C(=O)N3CCc4cc(C(=O)Nc5c(C)cccc5F)sc4-c4ccccc43)cc2)c1` [PC-786], the figures for the pIC50 in assay [2] and in assay [3] were 9.49 and 8.14, respectively.
